High-throughput results: PubChem, several laboratories
VLA-4 inh – inhibition in a human VLA-4 binding assay; P13612; VLA-4 expressing cells, ligand binding flow cytometry; inhibition, % (about 7 µM as worked out from the volumes in the protocol); 330,000 compounds, 0.2% hits; AID 2557; in the data active = inhibition above about 50%
Hep lipid drop – modulators of hepatic lipid droplet formation; AML12 mouse hepatocytes, oleate lipid droplets, BODIPY imaging; inhibition, % at 6.5 µM; AID 1656; 240,000 compounds, 0.4% hits;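 active = lipid droplet intensity inhibited by at least 50%, with more than 500 cells counted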
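Material – mouse AML12 hepatocyte cell line, fixed after treatment · Compound dosing – one dose, 6.5 µM compound · Times – compound with oleate, overnight · Measured by – Image-based BODIPY and DAPI two-channel analysis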
procasp7 counter – counter-screen: procaspase-7 (human) activation | P55210 | recombinant procaspase-7, Ac-DEVD-pNA absorbance 405 nm; D23A/D198A/D206A triple mutant, cannot self-cleave; scale: DMSO 0, 5 µM enzyme 100 | activation, % at 8.5 µM | 330,000 compounds, 0.093% hits | AID 463210;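 active = percent activation above the screen-wide mean plus 3 SD, cut at about 25% in these data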
Target sequence (P55210 whole entry D23A/D198A/D206A): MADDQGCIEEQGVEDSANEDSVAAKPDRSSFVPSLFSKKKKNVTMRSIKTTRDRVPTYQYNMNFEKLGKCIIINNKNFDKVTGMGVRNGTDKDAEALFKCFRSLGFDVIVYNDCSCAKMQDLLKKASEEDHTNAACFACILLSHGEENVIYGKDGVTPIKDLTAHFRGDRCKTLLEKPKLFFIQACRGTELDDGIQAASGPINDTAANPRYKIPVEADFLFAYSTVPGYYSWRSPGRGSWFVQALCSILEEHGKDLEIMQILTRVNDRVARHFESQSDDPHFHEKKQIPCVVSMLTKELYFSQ
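System: Procaspase-7 triple mutant (PC-7 D3A); measure: % activation from two-timepoint absorbance difference, scaled to controls; times: 1 h compound preincubation, 2 h substrate cleavage, 25 °C; also added: Ac-DEVD-pNA substrate, 400 µM as added; measured by: Epi-absorbance of released pNA at 405 nm, two timepoints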
GASC-1 inh – inhibitors of human GASC-1 (JMJD2C) demethylase | GST-JMJD2C(1-420) H3K9me3 demethylation, DELFIA europium | inhibition, % at 2.35 µM | 330,000 compounds, 0.069% hits | AID 2099;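 active = more than half of a compound's replicate wells show inhibition beyond 50%, single wells judged on their own value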;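 also: signal counts dimethyl H3K9 product captured on neutravidin plate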
GRK2 inh – blocks RNA aptamer binding to human GRK2 | P25098 | bead flow cytometry, FAM-aptamer displacement from GRK2 | inhibition of aptamer binding, % at 10 µM | 330,000 compounds, 0.59% hits | AID 488847;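 active = inhibition of aptamer binding above 40%, roughly 3 SD of noise, on plates passing a quality check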;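 also: median bead fluorescence of bound FAM aptamer so fluorescent compounds give negative values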
proCasp3 act – activators of human procaspase-3. P42574. recombinant procaspase-3 D3A, Ac-DEVD-pNA absorbance 405 nm. activation, % at 8.5 µM. 330,000 compounds, 0.11% hits;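 active = activation above the mean of all tested compounds plus 3 SD, cut at about 21% in these data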
Target sequence (P42574 whole entry D9A/D28A/D175A): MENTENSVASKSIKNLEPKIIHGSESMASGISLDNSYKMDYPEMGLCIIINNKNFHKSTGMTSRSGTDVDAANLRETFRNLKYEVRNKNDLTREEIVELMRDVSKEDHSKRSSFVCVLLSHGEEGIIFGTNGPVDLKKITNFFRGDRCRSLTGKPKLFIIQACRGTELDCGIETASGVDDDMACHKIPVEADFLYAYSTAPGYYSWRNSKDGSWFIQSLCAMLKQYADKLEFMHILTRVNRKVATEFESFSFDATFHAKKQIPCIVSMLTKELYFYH
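Assay system: Procaspase-3 D3A mutant, all three cleavage aspartates alanine. Buffer or medium: Zinc-free HEPES saline buffer with Triton X-100. Times: 1 h compound preincubation, 2 h substrate hydrolysis at 25 °C. Measured by: 405 nm absorbance of p-nitroaniline, reads at 0 and 120 min. Read-out basis: percent activation relative to control range. Replicates: singlicate.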
GRK2 CP1 – confirmation of human GRK2 inhibitors displacing RNA aptamer; shares compounds with GRK2 inh; bead-bound GRK2, FAM-aptamer displacement, flow cytometry; aptamer displacement, % at 10 µM; 2,000 compounds, 4% hits; AID 504451;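 active = aptamer displacement above 40%, near three times the noise of non-fluorescent compounds, on plates passing quality checks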;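 also: negative values mostly reflect intrinsic compound fluorescence rather than true enhancement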
FAM quench CP1 – aptamer fluorescence quenching in GRK2 counter-screen | shares compounds with GRK2 inh | Carboxyfluorescein RNA aptamer on beads, flow cytometry quenching; active compounds read low | fluorescence response (% of DMSO), % at 10 µM | 2,000 tested, under 10 active | AID 504580;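 active = compounds that quench the bead-bound fluorescent RNA probe, cutting fluorescence to under half of the solvent control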;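 also: counterscreen run without GRK2 so only probe quenching by compound is measured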
GRK2 confirm 2 – human GRK2 inhibition confirmation, cherry pick 2. shares compounds with GRK2 inh. AID 504782. inhibition of aptamer binding, % at 10 µM. 360 tested, under 10 active. bead-bound GRK2, FAM-aptamer displacement, flow cytometry;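 active = inhibition of aptamer binding above 40%, about triple the noise seen with nonglowing compounds, on plates passing quality control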;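 also: negative values mostly come from compounds that fluoresce themselves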
FAM quench CP2 – quenches fluorescent RNA aptamer, GRK2 hit artifact; shares compounds with GRK2 inh; carboxyfluorescein RNA aptamer beads, flow cytometry quenching; active compounds read low; fluorescence response vs DMSO, % at 10 µM; 360 tested, under 10 active; AID 588494;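 active = response vs DMSO under 50%, meaning signal dropped by over half, treated as fluorescence quencher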;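 also: labelled aptamer on streptavidin beads without GRK2 as a quench counter-screen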
Each line names hits and unclear results; the compound was inactive in the other large screens (follow-up assays come after a bar, where shown). A selection: hits, their analogues and other compounds. The true share with any hit is near 1.3%.

CSc1ccc(C(=O)C2CCCN(C(=O)CCCn3cncn3)C2)cc1 (stereo unspecified)	GRK2 inh 76 | GRK2 CP1 inactive | FAM quench CP1 inactive
O=C(Cc1ccc(S(=O)(=O)N2CCOCC2)s1)Oc1ccc(F)cc1	none (no result: Hep lipid drop)
O=C(Oc1cccc2c(O)cccc12)c1ccccc1	GRK2 inh 42 | GRK2 CP1 inactive | FAM quench CP1 inactive
Cc1cccc(NC(=O)CSc2nc3c([nH]c4ccccc43)c(=O)n2C)c1	none
CC(C)(C)c1ccc(C2C3=C(CCCC3=O)NC3=C2C(=O)c2ccccc23)cc1 (stereo unspecified)	GRK2 inh 51.0 (no result: Hep lipid drop) | GRK2 CP1 inactive | FAM quench CP1 inactive
Cc1ccc(C(=O)COC(=O)COc2ccccc2[N+](=O)[O-])s1	none (no result: Hep lipid drop)
Cc1cc2cc(CNC(=O)c3ccc(S(=O)(=O)N4CCCCC4)cc3)ccc2n1C	GRK2 inh 66 (no result: Hep lipid drop) | GRK2 CP1 inactive | FAM quench CP1 inactive | GRK2 confirm 2 inactive | FAM quench CP2 inactive
CC(C)C(=O)c1c(C(C)C)nn2ccccc12	none (no result: Hep lipid drop) | GRK2 CP1 inactive | FAM quench CP1 inactive
O=C(Nc1nc(-c2ccc(Cl)cc2)cs1)C1CCCO1 (stereo unspecified)	none
COc1ccc(C(=O)NCc2ccc3c(c2)cc(C)n3C)cc1OC	none | GRK2 CP1 inactive | FAM quench CP1 inactive
Cc1ccc(S(=O)(=O)N2CCN(C(=O)c3cccc(-n4cccc4)c3)CC2)cc1	none (no result: Hep lipid drop)
CCN(CCCNC(=O)Cn1ncc2c([nH]c3ccc(C)cc32)c1=O)c1ccccc1	GRK2 inh 48 | GRK2 CP1 inactive | FAM quench CP1 inactive
O=C(Cc1ccc(O)cc1)NC1CCCCCC1	none
O=C(NNc1cccc(Cl)n1)c1ccccc1CC[N+](=O)[O-]	none
COc1ccc(NC(=O)Nc2sc(=S)n(C)c2C)cc1	GRK2 inh 98 | GRK2 CP1 inactive | FAM quench CP1 inactive
CC(Oc1ccccc1Cl)C(=O)Nc1ccc(S(=O)(=O)N2CCCC2)cc1 (stereo unspecified)	none (no result: Hep lipid drop)
COc1ccc(S(=O)(=O)CCC(=O)Nc2ccc(OC)cc2OC)cc1	none | GRK2 confirm 2 inactive | FAM quench CP2 inactive
Cc1c(NC(=O)OC(C)C)sc(=S)n1C	none | GRK2 CP1 inactive | FAM quench CP1 inactive
CCCCOCCCNc1ncnc2c1[nH]c1ccccc12	GRK2 inh 53.0 | GRK2 CP1 inactive | FAM quench CP1 inactive
CCN(CC(=O)Nc1ccc(NC(C)=O)cc1)C(=O)/C=C/c1ccco1	none (no result: Hep lipid drop)
CSc1nnc(Cc2cc(=O)[nH]c(=O)[nH]2)n1-c1cccc(C)c1	none
Cc1ccc(CNC(=O)c2cc(S(=O)(=O)N3CCOCC3)cn2C)cc1	none
CCN1CCN(C(=O)NC2CCCCC2)CC1	none
O=C(NC1CCCCC1)N1CCN(CCc2ccccc2)CC1	GRK2 inh 70 | GRK2 CP1 inactive | FAM quench CP1 inactive
Cc1ccc(CNC(=O)Cc2ccc(-n3cccc3)cc2)cc1	none
CCn1cc(Cl)c(C(=O)NNC(=O)CCn2cc([N+](=O)[O-])cn2)n1	GRK2 inh 63.0 (no result: Hep lipid drop) | GRK2 confirm 2 inactive | FAM quench CP2 inactive
COCCNC(=O)C(c1ccc(F)cc1)N(Cc1ccccc1)C(=O)CCC(=O)Nc1nccs1 (stereo unspecified)	none
Cc1ccccc1C(=O)N1CCC(C(=O)N(C)CC(=O)Nc2cccc(F)c2)CC1	GRK2 inh 51 | GRK2 confirm 2 inactive | FAM quench CP2 inactive
